Experimental data from ChEMBL document CHEMBL5108057, “Development of MAO-A and 5-HT2AR Dual Inhibitors with Improved Antidepressant Activity” (J Med Chem, 2022).
Active and inactive are the calls of the source. The rule behind the calls is not given here.

How the values were obtained:
[1] = tested on: Mus musculus; test: Antidepressant activity in reserpine-induced ICR mouse model assessed as reduction in immobility time at 10 to 20 mg/kg pretreated with reserpine for 3 days followed by compound addition on day 4 to 10 by tail suspension test; assay type: functional, organism-based; conditions: dose 10-20 mg/kg, time 6.0 day
Summary of the method: (§1)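 Body weight was recorded daily. OFT: 5 min session scoring distance, speed, rearing and dejection. FST and TST: 6 min, with immobility scored over the last 4 min. Mean ± SD, n = 6; one-way ANOVA and t-test.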

[2] = tested on: Hippocampus; test: Antidepressant activity in mouse hippocampal tissue assessed as reduction in neuronal cell damage at 10 to 20 mg/kg by H and E staining based assay; assay type: functional, organism-based; conditions: dose 10-20 mg/kg
Summary of the method: (§2)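 Mice given compound at 10 or 20 mg/kg, with fluoxetine 20 mg/kg as comparator. Paraffin tissue sections of 4 μm were cut. Staining: hematoxylin 5 min, 75% HCl-ethanol differentiation 30 s, eosin 2 min. Organs (liver, kidney, lung, heart, spleen) examined at ×400; hippocampus (CA1, CA3, DG) at ×200.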

[3] = tested on: PC-12; test: Neurocytoprotective activity against CORT-induced damage in rat PC-12 cells at 0.5 to 4 uM measured after 24 hrs by MTT assay; assay type: functional, cell-based; conditions: dose 0.5-4 µM
Summary of the method: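 PC12 cells seeded at 5 × 10^4 cells/mL for 24 h. Medium was then replaced with compound (0.5–4.0 μM) plus 500 μM CORT (DMSO <1%) for 24 h. Viability was measured by MTT relative to the CORT model group.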

[4] = Clearance in Sprague-Dawley rat at 2 mg/kg, iv measured upto 1440 mins by LC-MS/MS analysis; assay type: ADME, organism-based; conditions: in vivo
[5] = tested on: Mus musculus; test: Antidepressant activity in reserpine-induced ICR mouse model assessed as improvement in depression like behavior at 10 mg/kg pretreated with reserpine for 3 days followed by compound addition for 1 week by open field test; assay type: functional, organism-based; conditions: time 1.0 weeks; summary of the method: as §1
[6] = AUC(0 to 24 hrs) in Sprague-Dawley rat at 10 mg/kg, IG measured upto 1440 mins by LC-MS/MS analysis; assay type: ADME, organism-based; design: time < 1440 min, dose 10 mg/kg, route ig; conditions: in vivo, po
[7] = Toxicity in mouse assessed as toxic effect on spleen at 10 to 20 mg/kg by H and E staining based assay; assay type: organism-based; conditions: in vivo, dose 10-20 mg/kg; summary of the method: as §2
[8] = tested on: Mus musculus; test: Antidepressant activity in reserpine-induced ICR mouse model assessed as decrease in number of dejection at 10 to 20 mg/kg pretreated with reserpine for 3 days followed by compound addition on day 4 to 10 by open field test; assay type: functional, organism-based; conditions: dose 10-20 mg/kg, time 6.0 day; summary of the method: as §1
[9] = Half life in Sprague-Dawley rat at 2 mg/kg, iv measured upto 1440 mins by LC-MS/MS analysis; assay type: ADME, organism-based; conditions: in vivo
[10] = Tmax in Sprague-Dawley rat at 2 mg/kg, iv measured upto 1440 mins by LC-MS/MS analysis; assay type: ADME, organism-based; conditions: in vivo
[11] = tested on: Mus musculus; test: Antidepressant activity in chronic unpredictable mild stress ICR mouse model assessed as reduction in depression-like behavior at 10 mg/kg administered for 2 weeks by open field test; assay type: functional, organism-based
Summary of the method: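 ICR mice received CUMS for 4 weeks: 11 stressors given randomly twice daily, 42 days in total. OFT: 5 min session scoring distance, speed, rearing and dejection. FST/TST: 6 min, with immobility scored over the last 4 min. Sucrose preference test was also run. Mean ± SD, n = 6.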

[12] = tested on: Mus musculus; test: Antidepressant activity in reserpine-induced ICR mouse model assessed as reduction in weight loss at 10 to 20 mg/kg pretreated with reserpine for 3 days followed by compound addition on 4 to 10 days; assay type: functional, organism-based; conditions: dose 10-20 mg/kg, time 6.0 day; summary of the method: as §1
[13] = Cytotoxicity against human L02 cells assessed as reduction in cell growth measured after 48 hrs by MTT assay; assay type: toxicity, cell-based
Summary of the method: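 MTT assay: PC12, SH-SY5Y or L02 cells at 5.0 × 10^3 per well were grown for 24 h, treated with compound dilutions from 10 mM DMSO stocks, and cultured 48 h. MTT was then added for 4 h at 37 °C, formazan dissolved in DMSO, and absorbance read at 570 nm. Viability is relative to blank control; IC50 from three repeats. Media contained 10% FBS.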

[14] = Toxicity in mouse assessed as toxic effect on lung at 10 to 20 mg/kg by H and E staining based assay; assay type: organism-based; conditions: in vivo, dose 10-20 mg/kg; summary of the method: as §2
[15] = organism: Danio rerio; test: Antidepressant activity in reserpine-induced zebrafish AB depression model assessed as fast travel at 0.1 to 1 uM pretreated for 40 mins with reserpine followed by compound addition and measured for 7 days by open field test; assay type: functional, organism-based; conditions: dose 0.1-1 µM, time 7.0 day
Summary of the method: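 Zebrafish were exposed to 10 mg/L reserpine for 40 min. Compound (0.1, 0.5, 1 μM) or fluoxetine (1 μM) was given 24 h later for 7 days. Fish kept at 28.5 °C on a 14 h light/10 h dark cycle. Open-field and novel tank tests were video-tracked for distance, velocity, immobility and time in the top. Mean ± SD, n = 6.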

[16] = Tmax in Sprague-Dawley rat at 10 mg/kg, IG measured upto 1440 mins by LC-MS/MS analysis; assay type: ADME, organism-based; conditions: in vivo, po
[17] = AUC(0 to infinity) in Sprague-Dawley rat at 10 mg/kg, IG measured upto 1440 mins by LC-MS/MS analysis; assay type: ADME, organism-based; design: time < 1440 min, dose 10 mg/kg, route ig; conditions: in vivo, po

clearance [4]: 14.5 mL/min/kg
AUC(0-t) at 24 h [6]: 491 ng·h/mL
half-life [9]: 6.31 h
Tmax [10]: 4.8 min
Tmax [16]: 1.33 h
AUC(0-inf) [17]: 504 ng·h/mL
SMILES: O=C1c2ccccc2-c2nccc3cc(OCCCCCN4CCN(c5ccccc5F)CC4)cc1c23
Activity [1]: Active
Activity [2]: Active
Activity [3]: Active
Activity [5]: Active
Activity [7]: Non-Toxic
Activity [8]: Active
Activity [11]: Active
Activity [12]: Active
IC50 at 48 h [13]: > 100 µM
Activity [14]: Non-Toxic
Activity [15]: Active
